What all share (type): functional
Test [1] concerns Leishmania donovani. In words: Growth inhibition of Leishmania donovani promastigotes by the compound at […]. As to conditions: for inhibition at […]: Leishmania donovani.
In test [2] the test system is Leishmania donovani. Description: Growth inhibition of Leishmania donovani promastigotes by the compound at 1.3 uM. An outline of the steps:
(§1)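 Seeded at 0.5 × 10^6 cells per well. Compounds added a few hours later in water. Cells counted by hemacytometer after 3 days, against untreated cultures. Duplicates.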

The subject of test [3] is Leishmania donovani. In words: Growth inhibition of Leishmania donovani promastigotes by the compound at 14 uM. The method, boiled down:
as §1

By inhibition is commonly meant the share of the control response that was lost under treatment. Low readings indicate a response near the control, high ones a response far below the control. In turn, `Nc1ncnc2c1ncn2[C@@H]1O[C@H](C[C@H](N)CC[C@H](N)C(=O)O)[C@@H](O)[C@H]1O` had an inhibition at […] in the test with Leishmania donovani [1] of 34%. In addition, the inhibition at 1.3 µM in the test with Leishmania donovani [2] worked out at 91%.
`NC(CC[C@H](N)C(=O)O)C[C@H]1OC(N2CCC(=O)NC2=O)[C@H](O)[C@@H]1O` (stereo partly specified) returned an inhibition at 14 µM in the test with Leishmania donovani [3] of 19%.
Still for that read-out and setting: the figure for `NC(CC[C@H](N)C(=O)O)C[C@H]1OC(n2ccc(=O)[nH]c2=O)[C@H](O)[C@@H]1O` (stereo partly specified) is 20%.
For the molecule `Nc1ncnc2c1ncn2[C@@H]1O[C@H](C[C@@H](N)CC[C@H](N)C(=O)O)[C@@H](O)[C@H]1O` (stereo in doubt; form 1) [SINEFUNGIN], the inhibition at […] in the test with Leishmania donovani [1] came to 100%.
What is called Inhibition is the share of the control response that was lost under treatment. `Nc1ncnc2c1ncn2[C@@H]1O[C@H](C[C@@H](N)CC[C@H](N)C(=O)O)[C@@H](O)[C@H]1O` (stereo in doubt; form 2) [SINEFUNGIN] showed an Inhibition in the test on Leishmania donovani [1] of 88%.

The record behind these values is ChEMBL document CHEMBL1126291 (J Med Chem, 1992).
